Data on 1 compound can be found in paper PMC8179660 (Chemical Science, 2021).

This experiment deals with T1, p300 (Homo sapiens, UniProt Q09472).
T1 sequence (Q09472 1284-1673 limits assumed): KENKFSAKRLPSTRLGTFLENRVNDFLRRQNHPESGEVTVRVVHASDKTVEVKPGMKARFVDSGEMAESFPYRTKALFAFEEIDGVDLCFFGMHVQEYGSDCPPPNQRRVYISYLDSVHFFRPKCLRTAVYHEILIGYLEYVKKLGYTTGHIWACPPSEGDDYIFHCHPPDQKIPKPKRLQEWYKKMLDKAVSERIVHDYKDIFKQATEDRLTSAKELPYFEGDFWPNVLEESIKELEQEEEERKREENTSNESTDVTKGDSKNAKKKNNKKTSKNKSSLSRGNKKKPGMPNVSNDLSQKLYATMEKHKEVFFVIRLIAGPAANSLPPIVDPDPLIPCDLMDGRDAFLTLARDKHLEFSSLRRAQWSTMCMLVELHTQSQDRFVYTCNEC
Nature of the experiment: radioactive acetyltransferase activity-based IC50 assay. It counts as biochemical. The gist of the method: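 Test compounds came from a DNA-encoded peptide macrocycle library affinity selection against p300 using a poly-His/Ni-NTA magnetic bead binding system. They were resynthesized off-DNA, without the DNA tag, and tested for p300 inhibition in a radioactive acetyltransferase activity assay to derive IC50.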

Turning to `CC(C)C[C@H]1NC(=O)[C@@H](NC(=O)CCc2cccc([N+](=O)[O-])c2)Cc2ccc(cc2)SC[C@@H](C(N)=O)NC(=O)CC2(CCCCC2)CNC1=O` [Compound 33-C], the IC50 worked out at 5.2 µM.
